Experimental findings from ChEMBL document CHEMBL1134845, “Syntheses and biological activities of a novel group of steroidal derived inhibitors for human Cdc25A protein phosphatase” (J Med Chem, 2001) are described below.

pIC50: −log10 of the molar value.

The target of assay [1] is T1, M-phase inducer phosphatase 1 (Homo sapiens, UniProt P30304).
T1 sequence (P30304 whole entry): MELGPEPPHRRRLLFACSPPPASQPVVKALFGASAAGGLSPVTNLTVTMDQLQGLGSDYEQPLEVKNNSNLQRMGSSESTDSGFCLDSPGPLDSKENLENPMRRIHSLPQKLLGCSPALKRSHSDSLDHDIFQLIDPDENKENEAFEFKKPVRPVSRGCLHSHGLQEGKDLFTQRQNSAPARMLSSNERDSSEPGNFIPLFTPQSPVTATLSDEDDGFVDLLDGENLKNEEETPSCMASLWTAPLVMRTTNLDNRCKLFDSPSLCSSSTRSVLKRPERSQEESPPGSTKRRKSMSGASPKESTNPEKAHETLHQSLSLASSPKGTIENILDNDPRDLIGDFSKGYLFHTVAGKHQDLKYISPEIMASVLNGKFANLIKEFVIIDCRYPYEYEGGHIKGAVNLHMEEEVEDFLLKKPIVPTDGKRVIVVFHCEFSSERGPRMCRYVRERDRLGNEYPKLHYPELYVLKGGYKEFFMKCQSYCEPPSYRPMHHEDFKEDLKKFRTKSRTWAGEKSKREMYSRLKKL
The assay can be described thus: Inhibitory activity tested against cell division cycle 25A (assay using p-nitrophenyl phosphate (pNPP) as substrate).

The nature of assay [2]: Inhibitory activity against PSPTase. Put shortly: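 Human GST-Cdc25A fusion protein, with each batch calibrated for linear dephosphorylation of fluorescein diphosphate over 20 min. Run 15 min at 25 °C in the dark and stopped with sodium orthovanadate. Fluorescein monophosphate read at ex 485/em 530 nm. IC50 from at least two independent determinations, each in triplicate; variation from the mean within ±20%.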

Assay [3] deals with OVCAR-3. Briefly: Growth inhibitory activity was determined against OVCAR-3 cancer cell line of Ovarian cancer. To be noted: Homo sapiens. The assay is classed as functional. In a few lines:
(§1)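 NCI 60 human tumour cell line screen run at the National Cancer Institute. Cell growth and viability read with the protein stain sulforhodamine B, which binds basic amino acids of cells left attached after washing. […] MG MID is the mean GI50 calculated over all panels.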

In assay [4] the test system is UO-31. Briefly: Growth inhibitory activity was determined against UO-31 cancer cell line of renal cancer. The assay is classed as functional. Conditions: Homo sapiens. Put shortly:
as §1

The subject of assay [5] is SN12C. Briefly: Growth inhibitory activity was determined against SN12C cancer cell line of renal cancer. The assay is classed as functional. To be noted: Homo sapiens. Put shortly:
as §1

In assay [6] the test system is HT-29. The assay can be described thus: Growth inhibitory activity was determined against HT-29 cancer cell line colon cancer. The assay is classed as functional, Homo sapiens. To be noted: Homo sapiens, HT-29. Put shortly: as §1
Assay [7] relates to T47D. Briefly: Growth inhibitory activity was determined against T-47D cancer cell line of Breast cancer. The format is functional, Homo sapiens. Conditions: Homo sapiens, T47D. Put shortly: as §1
The target of assay [8] is T1, M-phase inducer phosphatase 1. The assay can be described thus: Inhibitory activity tested against cell division cycle 25A (assay using fluorescein diphosphate (FDP) as substrate). In a few lines: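 Recombinant human GST-Cdc25A fusion protein, each batch calibrated so that FDP was dephosphorylated linearly over 20 min. Fluorescein diphosphate was the substrate. Reactions ran 15 min at 25 °C in the dark and were stopped with sodium orthovanadate. IC50 came from at least two independent runs, each in triplicate.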

Assay [9] has as its system U-251. Briefly: Growth inhibitory activity was determined against U-251 cancer cell line of CNS cancer. Conditions: Homo sapiens. The format is functional. Put shortly:
as §1

In assay [10] the test system is NCI/ADR-RES. Briefly: Growth inhibitory activity was determined against NCI/ADR-RES cancer cell line of Breast cancer. The format is functional, Homo sapiens. Conditions: Homo sapiens, NCI/ADR-RES. In a few lines:
as §1

For assay [11], the system named is COLO 205. Briefly: Growth inhibitory activity was determined against COLO 205 cancer cell line colon cancer. The format is functional, Homo sapiens. To be noted: Homo sapiens, COLO 205. In a few lines: as §1
The test system of assay [12] is NCI-H23. Briefly: Growth inhibitory activity was determined against NCI-H23 cancer cell line of non-small cell lung cancer. The format is functional, Homo sapiens. Conditions: Homo sapiens, NCI-H23. In a few lines:
as §1

Assay [13] has as its system A549. Briefly: Inhibitory activity against A549 human adenocarcinoma. The format is functional, cell-based. In a few lines: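 Soft agar clonogenic assay of anchorage-independent growth, using HT-29 colon and A549 lung adenocarcinoma cells. The value is the compound concentration that cut colony number to 50% of control.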
The target of assay [14] is T2, Receptor-type tyrosine-protein phosphatase C (Homo sapiens, UniProt P08575).
T2 sequence (P08575 whole entry): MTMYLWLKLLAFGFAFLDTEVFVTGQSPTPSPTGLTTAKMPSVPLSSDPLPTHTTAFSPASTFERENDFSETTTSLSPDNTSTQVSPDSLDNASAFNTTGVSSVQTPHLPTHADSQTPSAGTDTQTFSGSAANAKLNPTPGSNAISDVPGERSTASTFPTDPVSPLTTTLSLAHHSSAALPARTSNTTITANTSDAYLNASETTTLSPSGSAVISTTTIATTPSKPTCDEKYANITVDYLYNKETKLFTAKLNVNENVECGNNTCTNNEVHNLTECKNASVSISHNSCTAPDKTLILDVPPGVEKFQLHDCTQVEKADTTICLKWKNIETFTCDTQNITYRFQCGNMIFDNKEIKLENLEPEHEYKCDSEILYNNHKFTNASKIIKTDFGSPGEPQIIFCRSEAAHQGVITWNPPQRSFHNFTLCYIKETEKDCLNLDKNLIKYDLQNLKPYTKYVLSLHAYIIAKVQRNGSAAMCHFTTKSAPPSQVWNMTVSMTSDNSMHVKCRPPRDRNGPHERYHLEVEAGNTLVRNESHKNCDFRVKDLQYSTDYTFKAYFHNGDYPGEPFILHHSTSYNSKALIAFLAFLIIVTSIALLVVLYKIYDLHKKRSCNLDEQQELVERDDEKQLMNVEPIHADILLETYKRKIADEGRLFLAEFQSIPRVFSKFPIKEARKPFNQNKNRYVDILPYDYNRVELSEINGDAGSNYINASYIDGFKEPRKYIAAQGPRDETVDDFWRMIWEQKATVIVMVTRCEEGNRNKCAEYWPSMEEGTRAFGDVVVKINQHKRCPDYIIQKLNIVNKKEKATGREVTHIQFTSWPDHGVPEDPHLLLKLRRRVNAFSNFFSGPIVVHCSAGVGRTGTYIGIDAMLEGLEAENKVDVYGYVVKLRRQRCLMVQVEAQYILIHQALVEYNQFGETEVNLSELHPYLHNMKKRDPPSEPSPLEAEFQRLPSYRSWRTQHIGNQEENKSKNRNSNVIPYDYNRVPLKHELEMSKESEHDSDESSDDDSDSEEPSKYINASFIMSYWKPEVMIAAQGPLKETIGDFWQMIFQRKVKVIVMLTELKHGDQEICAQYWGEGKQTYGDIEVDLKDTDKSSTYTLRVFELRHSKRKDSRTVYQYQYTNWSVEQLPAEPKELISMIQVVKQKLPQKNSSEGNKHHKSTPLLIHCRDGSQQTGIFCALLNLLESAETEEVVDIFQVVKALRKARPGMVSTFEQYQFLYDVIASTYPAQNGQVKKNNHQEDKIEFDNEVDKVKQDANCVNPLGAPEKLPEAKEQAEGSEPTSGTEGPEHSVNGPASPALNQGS
Briefly: Inhibitory activity tested against Human CD45 Phosphatase (assay using p-nitrophenyl phosphate (pNPP) as substrate).

For assay [15], the system named is OVCAR-8. Briefly: Growth inhibitory activity was determined against OVCAR-8 cancer cell line of Ovarian cancer. The format is functional. To be noted: Homo sapiens. Put shortly:
as §1

Assay [16] concerns 786-0. The assay can be described thus: Growth inhibitory activity was determined against 786-0 cancer cell line of renal cancer. The assay is classed as functional. To be noted: Homo sapiens. Put shortly: as §1
For assay [17], the system named is LOX IMVI. Briefly: Growth inhibitory activity was determined against LOX IMVI cancer cell line of melanoma. The format is functional, Homo sapiens. Conditions: Homo sapiens, LOX IMVI. In a few lines:
as §1

The target of assay [18] is T1, M-phase inducer phosphatase 1. Briefly: Inhibitory activity tested against cell division cycle 25A (assay using p-nitro phenyl phosphate (pNPP) as substrate).
In assay [19] the test system is PC-3. The assay can be described thus: Growth inhibitory activity was determined against PC-3 cancer cell line of Prostate cancer. The format is functional. To be noted: Homo sapiens. Put shortly: as §1
The test system of assay [20] is NCI-H522. Briefly: Growth inhibitory activity was determined against NCI-H522 cancer cell line of non-small cell lung cancer. To be noted: Homo sapiens. The format is functional. Put shortly: as §1
The test system of assay [21] is SF-539. The assay can be described thus: Growth inhibitory activity was determined against SF-539 cancer cell line of CNS cancer. The assay is classed as functional. Conditions: Homo sapiens. In a few lines: as §1
The subject of assay [22] is SF-268. The assay can be described thus: Growth inhibitory activity was determined against SF-268 cancer cell line of CNS cancer. The assay is classed as functional. To be noted: Homo sapiens. In a few lines: as §1
For assay [23], the system named is BT-549 (Homo sapiens). The assay can be described thus: Growth inhibitory activity was determined against BT-549 cancer cell line of Breast cancer. Conditions: Homo sapiens, BT-549.
The test system of assay [24] is A549. Briefly: Growth inhibitory activity was determined against A549/ATCC cancer cell line of non-small cell lung cancer. The format is functional, Homo sapiens. Conditions: Homo sapiens, A549. In a few lines:
as §1

Assay [25] has as its system SK-MEL-5. The assay can be described thus: Growth inhibitory activity was determined against SK-MEL-5 cancer cell line of melanoma. The format is functional, Homo sapiens. To be noted: Homo sapiens, SK-MEL-5. Put shortly:
as §1

`CC1=CC[C@H]2C(C)(C)CCC[C@]2(C)[C@H]1C(C)[C@H](OS(=O)(=O)O)[C@H](C)CCCc1ccoc1` (stereo not given in full): the pIC50 (usually −log10 of the IC50, conventionally taken in molar units) in assay [1] is 5.11.
In assay [2], `C=C1[C@@H](O)[C@@H]2O[C@]3(CC[C@H](/C=C/[C@@H](C)[C@@H]4CC(C)=C[C@@]5(O[C@H](C[C@@](C)(O)C(=O)O)CC[C@H]5O)O4)O3)CC[C@H]2O[C@@H]1[C@@H](O)C[C@H](C)[C@H]1O[C@@]2(CCCCO2)CC[C@H]1C` [OKADAIC ACID] gave a pIC50 of 7.31.
For the molecule `CC(C)CCCC(C)[C@H]1CC[C@H]2[C@@H]3CC(=O)O[C@](C)(CC/C=C\C#N)[C@H]3CC[C@]12C` (stereo not given in full), the GI50 (as a rule, the concentration giving 50% growth inhibition) in assay [3] was 13.3 µM; in assay [4], 0.39 µM; in [5], 5.08 µM; in assay [6], 4.85 µM; in [7] it was 8.35 µM; in assay [9], 9.49 µM. The GI50 in [10] is over 25 µM; in assay [11], 8.49 µM; in [12] it was 14.8 µM; in [15], 8.72 µM; in [16], 7.54 µM; in assay [17] it was 5.15 µM. In addition, the GI50 is 9.73 µM in [19]; 0.89 µM in [20]; over 25 µM in [21]; 3.19 µM in assay [22]; over 25 µM in assay [23]; 15 µM in assay [24]. Besides, in [25], the GI50 stood at 4.57 µM. In addition, the negative-log IC50 (pIC50) in assay [8] was 4.54; in [13] it was 5.14; in [14] it was under 4.00; in assay [18] it was under 4.00.
